High-throughput results from PubChem.
Most compounds without a hit are left out; they make up all but 3.5% or so of the library.
ERAP1 HTS inh = blocks human ERAP1 aminopeptidase activity; Q9NZ08; recombinant ERAP1, Leu-AMC fluorescence, 60 min; inhibition, % at 10.7 µM; 0.15% of 340,000 active; AID 652197;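 active means mean replicate inhibition of at least 30%, or all replicates individually reaching that 30% level; inactive means mean below 30% and not every replicate reaching it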;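 further: 0% = neutral control wells and 100% = L-leucinethiol positive control wells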
Cneo AK release = causes C. neoformans cell lysis; adenylate kinase release luminescence, 4 h; normalised: neutral wells 0, clomiphene wells 100; 0.2% of 360,000 active; lysis activity, % at 15 µM;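 active means mean lysis activity across replicates of at least 80%, whatever share of replicates individually reach that level; inactive means mean lysis activity below 80%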
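Assay system: Cryptococcus neoformans yeast cells / Dosing: single-point compound dose / Timing: 4 h at 37 °C static, read 1 h later / Measured by: luminescence of released adenylate kinase using an AK detection reagent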
HIV Env fusion = blocks HIV Env-driven cell-cell fusion. inhibition, % at 12.3 µM. 1.1% of 360,000 active. HeLa-JRFL Env/CEM21 cell fusion, luciferase;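 active means mean replicate inhibition score of at least 50 and every replicate individually at or above 50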;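 further: 0% = plate neutral controls and 100% = maraviroc near 300 nM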
FGF22 binding = shifts melting point of recombinant human FGF22. Q9HCT0. recombinant FGF22 thermal shift, SYPRO orange fluorescence; percent of sucrose octasulfate shift, DMSO zero. activity (Tm shift, normalised), % at 9.99 µM. 1.5% of 340,000 active. AID 651658;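 active means mean Tm shift, scaled 0 neutral to 100 positive control, at about 1.3% or above, every replicate too, limit read from the data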
Target sequence (Q9HCT0 whole entry, looked up): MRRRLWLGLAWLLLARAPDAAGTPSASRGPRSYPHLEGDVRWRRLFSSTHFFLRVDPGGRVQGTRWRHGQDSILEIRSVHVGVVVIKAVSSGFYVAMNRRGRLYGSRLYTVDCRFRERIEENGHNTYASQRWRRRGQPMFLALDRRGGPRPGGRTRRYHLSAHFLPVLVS
Ecoli rRNA inh = inhibits bacterial ribosomal RNA function over humanized ribosomes; E. coli WT GFP vs humanized-ribosome RFP mutants, fluorescence, 24 h; stronger effect = lower value; DMSO median 0, no signal -100; GFP signal change (wild-type ribosome), % (concentration not given with the values); 1.6% of 350,000 active; AID 720706;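 active means significant combined selectivity score with lowered wild-type GFP, culture density cut under 30%, mutant RFP and density less affected; inactive means any of these conditions unmet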
PGC1a acetyl inh = PGC1a acetylation modulation, inhibitor mode; 0.17% of 350,000 active; AID 651687; U2OS PGC1a acetylation, AlphaScreen anti-acetyl-lysine; with virally co-expressed GCN5 acetyltransferase; inhibition, % at 15.6 µM;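 active means every replicate shows inhibition of at least 40%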;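 further: 0% = neutral control wells and 100% = positive control wells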
* hit, by the source's call; ? = inconclusive; . = no result given; [ ] = remark or other dose.

SMILES | ERAP1 HTS inh | Cneo AK release | HIV Env fusion | FGF22 binding | Ecoli rRNA inh | PGC1a acetyl inh
C[C@@H]1CCCCO[C@H](CN(C)C(=O)CCCN(C)C)[C@@H](C)CN([C@@H](C)CO)C(=O)c2cc(NC(=O)C3CCCCC3)ccc2O1 | -2 | 1 | -12[16.7 µM] | 0 | 1 | -5
O=C(NCc1ccc(F)cc1)c1ccccc1OCc1ccccc1 | -2 | -5 | 8 | 0 | -38* | -23
O=C(NCCN1CCCCC1)c1ccc(Oc2cc(Cl)cc(Cl)c2)o1 | -3 | 6 | 12 | 0 | . | 6
O=C(O)CC1C(=O)NCCN1Cc1cccs1 (stereo unspecified) | 5 | . | 4 | 0 | 11 | .
Cc1cc(C)cc(SCc2noc(C(=O)NCc3ccccc3)c2C(=O)NCc2ccccc2)c1 | . | 0 | 64* | . | . | -2
Cc1ccc(C(c2nc3ccccc3[nH]2)n2c(-c3ccccc3)nc3ccccc32)cc1 (stereo unspecified) | . | -8 | 58* | 0 | 0 | -11
CC1=CCC2C(=O)N(c3cccc(C(=O)Nc4ccc(Cl)cc4)c3)C(=O)C2C1 (stereo unspecified) | 1 | 8 | -16 | 0 | -31 | -6
COc1ccc(C#Cc2ccc3c(c2)O[C@H](CN(C)C(=O)Nc2cccc(OC)c2)[C@H](C)CN([C@@H](C)CO)S3(=O)=O)cc1 | -1 | 86* | -23[16.7 µM] | 0 | 3 | -2
O=C(CSc1nc2ccccc2c(=O)[nH]1)N1CCN(S(=O)(=O)c2ccccc2)CC1 | 2 | -1 | . | 0 | 19 | 6
CCSc1nnc(N2C(=O)CC(c3ccsc3)C3=C2CC(C)(C)CC3=O)s1 (stereo unspecified) | -3 | -3 | 58* | 0 | -4 | -9
Cc1noc(C)c1S(=O)(=O)Nc1ccc2c(c1)C(=O)N([C@@H](C)CO)C[C@@H](C)[C@@H](CN(C)CC1CCCCC1)OCCCC[C@@H](C)O2 | 1 | 2 | -41 | 0 | 1 | 85*
Brc1ccc(-c2csc(N/N=C/c3ccco3)n2)cc1 | -1 | 0 | -23 | 1 | -38* | 16
COc1ccccc1CNC(=S)NCc1ccc(Cl)cc1 | -2 | 137* | . | 0 | -32 | .
Cc1ccc(C(=O)Nc2c(C)n(C)n(-c3ccccc3)c2=O)cc1 | -2 | . | -2 | 44* | 2 | .
COc1ccc2[nH]c3c(c2c1)CCNC3=O | 0 | 0 | ? | 0 | 2 | .
O=C(/C=C/c1ccccc1)N(Cc1ccc(Cl)cc1)C1CCS(=O)(=O)C1 (stereo unspecified) | 1 | 1 | 23 | 0 | -22* | 3
C[C@H](CO)N1C[C@H](C)[C@H](CN(C)CC2CC2)Oc2ccc(NC(=O)Nc3ccccc3)cc2CC1=O | -1 | -53 | 48[16.7 µM] | 0 | 2 | .
O=C(O)c1ccccc1NS(=O)(=O)c1cccc(NS(=O)(=O)c2cc(Br)ccc2Br)c1 | 33* | 2 | -4 | . | 8 | -3
CN1C(=O)C2C3c4ccccc4C(c4ccccc43)[C@@H]2C1=O (stereo partly specified) | -1 | 10 | 6 | 0 | 7 | 1
N#C[C@H]1[C@H](c2ccccc2C2=CCCCC2)[C@H](CO)N1C(=O)Cc1ccncc1 | 1 | . | -30[16.7 µM] | . | -5 | -3
COc1cc(/C=N/NC(=O)C(=O)NCC2CCCO2)ccc1OCC(=O)N1CCOCC1 (stereo unspecified) | 1 | . | 2 | 44* | 12 | .
CN(C)/C=N/c1nc2ncc(-c3ccc(Cl)cc3)c(/N=C/N(C)C)n2n1 | 2 | 1 | -8 | 43* | 29 | 16
Cc1ncc(CO)c(/C=N/NC(=O)c2ccoc2C)c1O | 0 | -5 | -2 | 0 | 8 | 8
O=C(OCC(=O)c1ccc[nH]1)c1ccc(Cl)nc1 | -2 | 4 | -23 | 0 | -1 | .
Cc1cccc(NCC(=O)N/N=C/c2cccc(Br)c2)c1 | -1 | . | -1 | 0 | 0 | 10
SMILES | ERAP1 HTS inh | Cneo AK release | HIV Env fusion | FGF22 binding | Ecoli rRNA inh | PGC1a acetyl inh
COc1ccc(NC(=O)Nc2ccc3c(c2)C(=O)N([C@@H](C)CO)C[C@@H](C)[C@H](CN(C)Cc2ccc(Cl)c(Cl)c2)OCCCC[C@H](C)O3)cc1 | 2 | 2 | 60*[16.7 µM] | 0 | 2 | 3
Cc1cc2c3c(c1)C1(SCC(=O)N1c1ccc(F)cc1)C(=O)N3C(C)(C)CC2C (stereo unspecified) | . | 0 | 69* | . | . | -59
O=C(/C=C/c1ccc([N+](=O)[O-])cc1)Nc1cccc(S(=O)(=O)NC2=NCCCCC2)c1 | 1 | . | -15 | 0 | -9.4* | .
OC(c1ccc(F)cc1)c1ncc(-c2cccc3ccccc23)[nH]1 (stereo unspecified) | 16 | 1 | -28 | 0 | -5 | -18
CC[N+](C)(CC)CCOC(=O)C(O)(c1ccccc1)C1CCCCC1 (stereo unspecified) | -4 | 0 | -6 | 0 | 10 | .
CC1=CCC2C(=O)N(CCc3c[nH]c4ccccc34)C(=O)C2C1 (stereo unspecified) | . | -2 | . | . | . | -3
COCCN1C(=O)N(c2cccc(OC)c2)C(=O)C1CC(=O)Nc1cccc(F)c1 (stereo unspecified) | 0 | 2 | -4 | 0 | 8 | -1
Cc1ccc(-n2c(O)c(C=Nc3ccccc3-c3n[nH]c(=S)[nH]c3=O)c3ccccc3c2=O)cc1C | 4 | . | 29 | 0 | -38* | -12
COc1ccc(S(=O)(=O)N2CCCCN3[C@@H](CO)[C@H](c4ccc(C#CC(C)C)cc4)[C@@H]3C2)cc1 | 0 | 4 | . | 0 | -46* | -8
O=C(Nc1cccnc1)c1cc(Br)c(Br)s1 | -1 | 2 | -19 | 0 | 2 | .
Cn1c2ccccc2c2cc(C(=O)N3CCN(CCO)CC3)sc21 | . | 1 | -3 | . | . | 1
O=C(CCCn1c(SCc2cc(=O)n3cc(Cl)ccc3n2)nc2ccccc2c1=O)NCC1CCCO1 (stereo unspecified) | . | 0 | 23 | 0 | 3 | 6
O=C(c1cccs1)N1CCN(c2nnc(-c3ccccc3)c3ccccc23)CC1 | 3 | . | 35 | 0 | -28* | -69
O=C(CNCc1cccc2ccccc12)Nc1ccccc1[N+](=O)[O-] | 9 | . | 13 | 0 | -31* | -9
c1ccc(CN2CCN(c3ncnc4c3[nH]c3ccccc34)CC2)cc1 | . | -2 | . | . | . | -1
O=C(CCc1nnc(CCCc2ccccc2)o1)NCCCC1CCCC1 | 1 | . | -17 | 43* | -40 | 3
O=C(C[C@H]1C[C@@H]2c3cc(NC(=O)c4cccnc4)ccc3O[C@@H]2[C@H](CO)O1)NC1CCCCC1 | -1 | 73 | -10[16.7 µM] | 0 | 2 | 8
CCOC(=O)/C=C/C(=O)Nc1ccc(-c2nnc3n2CCCCC3)cc1 | 1 | 1 | 4 | 0 | 7 | -6
COc1ccccc1C1=NOC(COC(=O)c2ccc([N+](=O)[O-])cc2)C1 (stereo unspecified) | 1 | 2 | -3 | 0 | 9 | 1
Cc1ccc2[nH]c(=O)cc(C(=O)OC(C)C)c2c1 | -2 | . | -7 | 43* | 0 | 11
CCCC#Cc1cnc2c(c1)C(=O)N([C@@H](C)CO)C[C@@H](C)[C@H](CN(C)C(=O)CCN1CCCCC1)O2 | -1 | 7 | . | -1 | 9 | 8
